High-throughput results deposited in PubChem by several laboratories.
Only some compounds are listed: those with a hit (about 5.4% of all), similar ones and a draw of the others.
CSC inhib: blocks cancer stem cells; inhibition, % at 7.5 µM; cancer stem cell-like cells viability, luminescence; 300,000 tested, 1.1% active; in the data active = inhibition above about 75%; inconclusive = no clear call, values can overlap the other calls; tested in HMLE shEcad cells
aSyn 5UTR inh: 5' untranslated region of α-synuclein, MLPCN primary screen. inhibition, % (tested at 7.5 µM). AID 1813. alpha-synuclein 5'UTR reporter, inhibitor activity. 300,000 tested, 0.82% active; in the data active = inhibition above about 60%; inconclusive = no clear call, values can overlap the other calls;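 note: H4 neuroglioblastoma cells stably carrying SNCA 5'UTR luciferase fusion; 0% = DMSO wells and 100% = positive control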
Mdm2-MdmX inh: human Mdm2/MdmX binding inhibition. O15151+Q00987. inhibition, % at 8 µM. SaOS-2 split-luciferase Mdm2/MdmX complementation, luminescence. 330,000 tested, 3% active;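 active = inhibition of at least 50% at 8 µM in the primary screen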
Target sequence (O15151 whole entry, looked up): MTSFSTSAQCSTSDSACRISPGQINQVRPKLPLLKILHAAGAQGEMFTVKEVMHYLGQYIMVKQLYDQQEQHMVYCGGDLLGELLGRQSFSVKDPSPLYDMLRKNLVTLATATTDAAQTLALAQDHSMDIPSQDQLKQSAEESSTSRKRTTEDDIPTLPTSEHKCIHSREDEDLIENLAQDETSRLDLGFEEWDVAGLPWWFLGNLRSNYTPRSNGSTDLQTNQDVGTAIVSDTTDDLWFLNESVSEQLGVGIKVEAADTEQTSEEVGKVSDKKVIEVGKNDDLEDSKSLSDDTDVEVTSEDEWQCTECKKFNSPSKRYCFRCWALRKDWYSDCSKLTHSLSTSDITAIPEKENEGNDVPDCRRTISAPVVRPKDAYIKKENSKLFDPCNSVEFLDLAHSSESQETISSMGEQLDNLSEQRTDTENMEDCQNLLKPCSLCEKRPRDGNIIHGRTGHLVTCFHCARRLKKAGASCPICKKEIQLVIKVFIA
Target sequence (Q00987 whole entry, looked up): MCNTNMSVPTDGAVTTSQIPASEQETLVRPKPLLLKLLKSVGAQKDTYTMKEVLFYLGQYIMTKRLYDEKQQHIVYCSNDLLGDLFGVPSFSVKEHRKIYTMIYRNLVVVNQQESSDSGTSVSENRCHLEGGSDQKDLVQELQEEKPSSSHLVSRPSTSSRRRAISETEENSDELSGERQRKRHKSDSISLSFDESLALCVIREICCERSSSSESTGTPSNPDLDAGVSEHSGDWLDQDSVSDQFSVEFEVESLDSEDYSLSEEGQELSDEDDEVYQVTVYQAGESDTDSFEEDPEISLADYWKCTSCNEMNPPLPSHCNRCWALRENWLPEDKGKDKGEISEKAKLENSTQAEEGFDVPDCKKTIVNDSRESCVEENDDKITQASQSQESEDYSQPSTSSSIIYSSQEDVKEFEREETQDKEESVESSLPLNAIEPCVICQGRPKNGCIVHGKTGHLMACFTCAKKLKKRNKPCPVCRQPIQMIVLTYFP
SKKanGAS inh: SKKanGAS growth inhibition; inhibition, % at 7.5 µM; 300,000 tested, 1.3% active; S. pyogenes SKKanGAS, kanamycin growth, BacTiter-Glo, 6 h;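 active = mean replicate score, as percent of positive control median, at least 50; inconclusive = mean below 50 but one replicate at or above 50; inactive = mean and every replicate below 50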;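 note: strain carries kanamycin resistance gene driven by streptokinase promoter and grows in 40 µg/ml kanamycin; loss of luminescence reflects streptokinase promoter inhibition or plain growth inhibition; 0% = median of DMSO wells and 100% = positive control at its reference dose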
T cruzi repl: T. cruzi replication inhibition; inhibition, % (concentration not given with the values); AID 1885; 300,000 tested, 1.4% active; T. cruzi beta-gal in NIH3T3, luminescence, 90 h;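 active = mean inhibition across valid replicates above about 55%, limit read from the data; inconclusive = mean below that limit but half or more replicates reach it; inactive = mean below it, under half of replicates reach it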;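 note: signal also drops with host cell toxicity which is not excluded here; 0% = plate median of DMSO wells and 100% = zero luminescence signal; higher percent means less beta-gal luminescence so fewer parasites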
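System: NIH/3T3 fibroblasts plus reporter T. cruzi. Medium: DMEM plus 2% FBS. Probe or stimulus: 5000 reporter trypomastigotes per well. Compound: single 50 nL compound addition per well in DMSO. Incubation: co-culture of at least 90 h after 3 h attachment. Detection: GalScreen β-gal luminescence, detergent lysis, 60 min. Evaluation: parasite load inhibition, %.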
Starred values were filed as active, the others as inactive; u = inconclusive; x = not tested or not shown.

SMILES | CSC inhib | aSyn 5UTR inh | Mdm2-MdmX inh | SKKanGAS inh | T cruzi repl
COc1ccc(-c2n[nH]c(C)c2-c2ccc(Cl)cc2)c(O)c1 | 47 | 28 | 30 | 68* | -18
Cc1ccc(S(=O)(=O)NC(=O)Nc2ccc(N(C)C)cc2)cc1 | -4 | -111 | 32 | 12 | 57*
Cc1ccc(/C=N/Nc2ccc(C(=O)O)cc2)s1 | 11 | 76* | -53 | 22 | -8
O=C1N[C@@H](Cc2cn(S(=O)(=O)c3c(F)c(F)c(F)c(F)c3F)c3ccccc23)C(=O)N[C@H]1Cc1ccccc1 | 1 | -27 | 1 | 7 | -5
S=c1[nH]nc(-c2cc(-c3ccccc3)n[nH]2)n1/N=C/c1ccccc1 | -11 | -35 | -8 | 1 | 5
CCOc1cc(/C=N/NC(=O)c2c(-c3ccccc3)noc2C)ccc1O | -7 | -34 | 3 | -13 | -32
Cc1cc(C)c2c(N)c(C(=O)c3ccc(Cl)c(Cl)c3)sc2n1 | 4 | -24 | 38 | -5 | 101*
Cn1c(N)c(C(=O)COC(=O)c2ccccc2C(=O)c2ccccc2)c(=O)n(C)c1=O | x | x | -1 | x | x
COc1ccc(C(=O)/C=C/c2ccc(N3CCCCC3)c([N+](=O)[O-])c2)c(OC)c1 | 97* | -40 | x | 9 | 4
COc1ccccc1C(=O)NNC(=O)C(=O)Nc1cccc(Cl)c1C | 11 | 0 | 35 | 53* | 22
Cc1cccc(NS(=O)(=O)c2cc(C(=O)N3CCc4ccccc4C3)ccc2Cl)c1C | 7 | 11 | 21 | 11 | 60*
N#Cc1nc(-c2ccc(OCc3ccccc3)cc2)oc1NCCCn1ccnc1 | 88* | 14 | 35 | 44 | 38
Cc1cc(Br)ccc1OCCN1CCCC1 | 41 | 10 | -25 | 3 | 73*
O=C(CC(Sc1ccc(Br)cc1)C(=O)O)c1ccc(Br)cc1 (configuration not stated) | x | -29 | -6 | u | 55*
COc1cccc(/C=C/C(=O)OCC(=O)Nc2nnc(-c3ccccc3)o2)c1 | -3 | -3 | 11 | 63* | -19
C/C(=N\Nc1nc(N2CCCCCC2)nc(N2CCCCCC2)n1)c1ccccc1 | 43 | 30 | 1 | 59* | 35
CCOC(=O)c1c(NC(=S)N2CCN(C)CC2)sc(C)c1-c1ccccc1 | 29 | -10 | 39 | 50* | 61*
Cc1cc(C)cc(C(=O)Nc2nnc(SCC(=O)N3CCCc4ccccc43)s2)c1 | 75* | 0 | 9 | 21 | -10
C=CCOc1ccc(CN(C)CC(O)COc2cccc3ccccc23)cc1 (configuration not stated) | 29 | -2 | 23 | -10 | 50
CC(C)CN(C(=O)COC(=O)c1ccc([N+](=O)[O-])s1)c1c(N)n(Cc2ccccc2)c(=O)[nH]c1=O | -2 | -3 | 6 | 17 | 63*
CC(=O)Nc1sc(NC(=O)c2ccco2)nc1-c1cccs1 | -9 | 0 | 14 | 1 | -1
CC(C)(C)S(=O)(=O)c1nc2ccccc2s1 | x | -13 | 23 | -2 | -13
CS/C(Nc1cc(Cl)ccc1Cl)=C(/C#N)C(=O)c1ccco1 | 35 | -7 | -73 | 54* | -10
O=C(NC1CCN(Cc2ccccc2)CC1)c1ccccc1 | x | -17 | 4 | 0 | 56*
Cc1onc(-c2ccccc2)c1C(=O)NNC(=S)NC(=O)/C=C/c1ccccc1 | 7 | 20 | 28 | 51* | -19
SMILES | CSC inhib | aSyn 5UTR inh | Mdm2-MdmX inh | SKKanGAS inh | T cruzi repl
O=C(c1ccc(N2CCN(C(=O)c3cccc(F)c3)CC2)cc1)c1cccc(F)c1 | 8 | 20 | 5 | -1 | 22
O=C(COc1ccc([N+](=O)[O-])cc1)NNC(=S)NC(=O)c1ccc(Br)cc1 | 26 | -13 | 17 | 55* | 2
CCn1c(C)nc2cc(C(=O)NNC(=S)NC(=O)c3ccc(OC)cc3)ccc21 | 2 | -37 | 29 | 59* | -7
CC(=O)c1ccc(OCCCC(=O)N2CCN(S(=O)(=O)c3ccc(C(C)C)cc3)CC2)cc1 | -4 | 1 | -1 | -7 | 36
CC(C)C[C@H](N)c1nnc(S(=O)(=O)Cc2ccc(F)cc2)o1 | 77* | -21 | 46 | -3 | -6
CCCCCCCC[n+]1c(C)n(-c2ccccc2)c2ccc(NC(C)=O)cc21 | -2 | -10 | -6 | 2 | 65*
Cn1c(=O)c2c(ncn2CC(=O)N/N=C/C=C\c2ccccc2[N+](=O)[O-])n(C)c1=O | -2 | 7 | 2 | 6 | -15
Cc1ccc(Nc2nc(N)nc(CSC(=S)N3CCOCC3)n2)c(C)c1 | x | -93 | -15 | -5 | -19
O=C(NNC(=S)NC(=O)c1ccccc1[N+](=O)[O-])c1ccccc1Cl | 2 | -28 | -1 | 1 | -10
Cc1cc(C(=O)NC2CCCc3c2cnn3-c2ccc(C(C)(C)C)cc2)n[nH]1 (configuration not stated) | 10 | 13 | 20 | 5 | -2
CC(NC(=O)c1ccco1)C(=O)N1CCN(c2cccc(C(F)(F)F)c2)CC1 (configuration not stated) | x | x | 1 | x | x
CN1/C(=C\C(=O)C[n+]2ccc3ccccc3c2)C(C)(C)c2ccccc21 | x | -31 | 40 | -4 | 61*
CC(C)OC(=O)CCC1(C(=O)O)CCC(=O)NC1 (configuration not stated) | -19 | -5 | -11 | 5 | -12
COc1ccc(-c2c(-c3ccc4c(c3)OCO4)noc2C)cn1 | 9 | 20 | 33 | 18 | 2
O=C(CCNC(=O)c1ccco1)Nc1ccc(Cl)cc1F | -11 | 2 | -18 | -3 | -13
Cc1csc(N/N=C/c2ccc([N+](=O)[O-])cc2)n1 | 0 | -148 | -82 | 5 | -10
CC(C)C[C@H](NC(=O)[C@H](Cc1ccccc1)n1c(=O)[nH]c2ccccc2c1=O)C(=O)N1CCC[C@@H]1C(=O)O | -10 | -9 | 21 | 3 | -8
C/C(=N\N(Cc1ccccc1)c1ccccc1)c1cccnc1 | -18 | -16 | -20 | 9 | 62*
CCn1cc(C(=O)O)c(=O)c2cnc(N3CCN(C(=S)NC(=O)c4ccc(OC)cc4)CC3)nc21 | 7 | -3 | -11 | 9 | -13
CC(C(=O)O/N=C(\N)c1ccccn1)c1ccc([N+](=O)[O-])cc1 (configuration not stated) | 3 | -54 | 8 | 2 | -9
O=C1/C(=C/c2ccc(O)cc2)SC(=S)N1Cc1cccnc1 | 7 | -28 | 17 | -7 | 10
COc1cc(C(=O)NC(=S)NNC(=O)[C@H]2C[C@@H]2c2ccccc2)cc(OC)c1OC | 6 | -5 | 22 | 90* | -9
